Test results taken from publication PMC6368469 (Journal of clinical pharmacology, 2018).
Several values for one entry are separate records, joined by “and”; a condition that tells them apart may be missing. Equal values may be shown once. Where a name gives a salt, the structure may show the parent alone. Read-outs that look alike come from different tables or passages of the source. One block for each compound: values may come before it.

How the values were obtained:
[1] = Umbilical cord blood and maternal plasma concentrations at delivery; assay type: in vivo, human; details: 15 patients, detection limit 0.039 μg/mL; for Detected in maternal plasma samples: number of samples at delivery; for Detected in cord plasma samples: number of samples
[2] = assay type: in vivo, human; details: for Cmax / Cmin / AUC(0-t): plasma; for Cl/F: dose/AUC0–12
[3] = Clinical and laboratory safety monitoring of mothers and infants; assay type: in vivo, human
HIV = details: cited from earlier work
[4] = Stability in stored plasma; assay type: in vitro ADME; details: plasma stored at −20°C
How it was run: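 Human plasma from study participants, stored at −20°C. Test compound and its metabolite were quantified together by reversed-phase HPLC-UV after acetonitrile protein precipitation. Supernatant was injected onto a C-18 column and eluted isocratically with 10mM potassium phosphate pH 4.2:ACN (62:38 v/v) at 1.2 mL/min. Detection was at 206 nm, with a detection limit of 0.039 μg/mL. Validation QC samples spanned multiple concentrations.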

[5] = cited from earlier work
[6] = cited from earlier work; remark: listed apart in the source
[7] = 1875mg BID 3rd trimester vs 1250mg BID postpartum, (90% CI)
[8] = 3rd trimester, nelfinavir 1875mg BID, median (IQR), n = 18
[9] = postpartum, nelfinavir 1250mg BID, median (IQR), n=16
[10] = 1875mg BID 3rd trimester vs 1250mg BID postpartum, (90% CI), listed as Nelfinavir

Detected in maternal plasma samples [1]: 10
Detected in cord plasma samples [1]: 3
Cmin geometric mean ratio 3rd trimester/postpartum [2, 7]: 0.78 (0.40–1.26)
M8/NFV AUC ratio [2, 8]: 0.11 (0.08–0.22)
Cmax [2, 8]: 0.66 (0.48–1.12) μg/mL
Cmin [2, 8]: 0.11 (0.05–0.15) μg/mL
Cmax [2, 9]: 1.20 (1.07–1.71) μg/mL
Cmin [2, 9]: 0.14 (0.04–0.21) μg/mL
M8/NFV AUC ratio [2, 9]: 0.30 (0.17–0.35)
SMILES: Cc1c(O)cccc1C(=O)N[C@@H](CSc1ccccc1)[C@H](O)CN1C[C@H]2CCCC[C@H]2C[C@H]1C(=O)NC(C)(C)CO [M8, hydroxyl-tert-butylamide]

Stability in plasma [4]: stable
Detected in maternal plasma samples [1]: 13 out of 15
Detected in cord plasma samples [1]: 10 out of 15
AUC0–12 geometric mean ratio 3rd trimester/postpartum [2, 7]: 0.98 (0.71–1.35)
Cl/F geometric mean ratio 3rd trimester/postpartum [2, 7]: 1.54 (1.12–2.11)
Cmax geometric mean ratio 3rd trimester/postpartum [2, 7]: 1.06 (0.85–1.34)
Cmin geometric mean ratio 3rd trimester/postpartum [2, 7]: 0.90 (0.71–1.16)
AUC0–12 geometric mean ratio 3rd trimester/postpartum [2, 10]: 0.98
Cl/F geometric mean ratio 3rd trimester/postpartum [2, 10]: 1.54
Participants with AUC0–12 above target (18.5 μg h/mL) ([2]; 3rd trimester, 1875 mg twice daily, 15 of 18): 83%
Cl/F [2, 8]: 54.9 (40.4–68.9) L/h
AUC(0-t) ([2]; female, human, 1250 mg): 33500 ng·h/mL and 58.9 µM·h
Cmax ([2]; female, human, 1250 mg): 5000 ng/mL
AUC(0-t) ([2]; female, human, 1875 mg): 34200 ng·h/mL and 60.2 µM·h
Patients with increased Cl/F during 3rd trimester compared to the postpartum period ([2]; number of pregnant patients): 11 out of 18
Cmin [2, 8]: 0.47 (0.35–1.33) μg/mL
Cmin [2, 9]: 0.52 (0.22–0.80) μg/mL
Participants with AUC0–12 above target (18.5 μg h/mL) ([2]; postpartum, 1250mg twice daily, 14 of 16): 88%
Cl/F [2, 9]: 37.4 (28.7–43.7) L/h
SMILES: Cc1c(O)cccc1C(=O)N[C@@H](CSc1ccccc1)[C@H](O)CN1C[C@H]2CCCC[C@H]2C[C@H]1C(=O)NC(C)(C)C [NFV, Nelfinavir mesylate]
Grade 3–4 adverse events treatment-related ([3]; 18 patients): none were determined to be treatment-related
Safety concerns ([3]; increased dose 1875 mg twice daily in third trimester): No major safety concerns were noted
Activity against HIV (HIV): moderately potent activity
Subjects meeting the AUC target during the 3rd trimester ([5]; in vivo, 1250 mg): 56%
Placental crossing ([5]; in vivo): crossed the placenta poorly
10th percentile AUC0–12 (target AUC) ([5]; non-pregnant historical controls): 18500 ng·h/mL

SMILES: CC(C)CN(C[C@@H](O)[C@H](Cc1ccccc1)NC(=O)O[C@H]1CO[C@H]2OCC[C@H]21)S(=O)(=O)c1ccc(N)cc1 [darunavir]
AUC and Cmax in pregnancy ([6]; standard dosing): substantially decreased

SMILES: Cc1cc(C#N)cc(C)c1Oc1nc(Nc2ccc(C#N)cc2)nc(N)c1Br [etravirine]
Exposure during pregnancy [6]: increased
